Source: ChEMBL document CHEMBL1134287, “Design and pharmacological activity of phosphinic acid based NAALADase inhibitors” (J Med Chem, 2001)
pIC50: −log10 of the molar value.

Target: Glutamate carboxypeptidase 2 (Rattus norvegicus, UniProt P70627)
Assay: Inhibitory concentration against rat brain NAALADase (Folate hydrolase)
Procedure, shortened: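 IC50 values were determined by a method described elsewhere, from two to four independent determinations each. The values refer to racemic material.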

Glutamate carboxypeptidase 2, sequence (P70627 whole entry): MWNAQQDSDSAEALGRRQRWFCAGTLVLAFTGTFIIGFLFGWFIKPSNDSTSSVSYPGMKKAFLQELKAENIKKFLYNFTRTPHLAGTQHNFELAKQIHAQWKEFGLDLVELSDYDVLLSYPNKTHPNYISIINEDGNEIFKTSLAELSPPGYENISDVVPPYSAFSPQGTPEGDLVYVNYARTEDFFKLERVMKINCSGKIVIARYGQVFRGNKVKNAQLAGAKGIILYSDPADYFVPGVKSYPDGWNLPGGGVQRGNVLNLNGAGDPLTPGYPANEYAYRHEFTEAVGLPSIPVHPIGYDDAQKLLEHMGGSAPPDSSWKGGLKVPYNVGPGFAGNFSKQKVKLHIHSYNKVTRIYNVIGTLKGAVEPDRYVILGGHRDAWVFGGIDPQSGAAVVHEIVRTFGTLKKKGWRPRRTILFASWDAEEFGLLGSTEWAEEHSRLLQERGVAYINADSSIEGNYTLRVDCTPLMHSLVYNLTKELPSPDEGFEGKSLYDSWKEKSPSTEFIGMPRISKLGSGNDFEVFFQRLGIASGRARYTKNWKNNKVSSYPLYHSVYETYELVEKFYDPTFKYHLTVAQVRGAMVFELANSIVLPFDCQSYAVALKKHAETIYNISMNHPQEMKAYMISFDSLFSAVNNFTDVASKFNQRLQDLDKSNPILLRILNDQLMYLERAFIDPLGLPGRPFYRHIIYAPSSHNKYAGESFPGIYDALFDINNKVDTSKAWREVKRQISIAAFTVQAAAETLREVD

| pIC50 | Compound |
| --- | --- |
| 7.80 | O=C(O)CCC(CP(=O)(O)C(O)c1cccc(F)c1)C(=O)O (stereo not given) |
| 5.53 | O=C(O)CCC(CP(=O)(O)c1ccccc1)C(=O)O (stereo not given) |
| 8.00 | O=C(O)CCC(CP(=O)(O)C(O)c1ccncc1)C(=O)O (stereo not given) |
| 6.84 | Nc1cccc(CP(=O)(O)CC(CCC(=O)O)C(=O)O)c1 (stereo not given) |
| 6.83 | O=C(O)CCC(CP(=O)(O)CCc1ccccc1)C(=O)O (stereo not given) |
| 6.81 | O=C(O)CCC(CP(=O)(O)Cc1ccccc1F)C(=O)O (stereo not given) |
| 7.28 | O=C(O)CCC(CP(=O)(O)Cc1ccccc1)C(=O)O (stereo not given) |
| 7.17 | Cc1ccc(CP(=O)(O)CC(CCC(=O)O)C(=O)O)cc1 (stereo not given) |
| 7.23 | O=C(O)CCC(CP(=O)(O)CNCc1ccccc1)C(=O)O (stereo not given) |

The next lines start with the compound.

| Compound | pIC50 |
| --- | --- |
| O=C(O)CC(CP(=O)(O)O)C(=O)O (stereo not given) | 5.66 |
| O=C(O)CCC(CP(=O)(O)Cc1cc(C(F)(F)F)cc(C(F)(F)F)c1)C(=O)O (stereo not given) | 7.26 |
| CC(CP(=O)(O)CC(CCC(=O)O)C(=O)O)C(=O)OCc1ccccc1 (stereo not given) | 7.02 |
| O=C(O)C(Cc1ccccc1)CP(=O)(O)O (stereo not given) | 6.26 |
| COc1ccc(NCP(=O)(O)CC(CCC(=O)O)C(=O)O)cc1 (stereo not given) | 8.52 |
| O=C(O)C(CCc1ccccc1)CP(=O)(O)O (stereo not given) | 6.70 |
| O=C(O)CCC(CP(=O)(O)CC(CCC(=O)O)C(=O)O)C(=O)O (stereo not given) | 9.30 |
| O=C(O)C(Cc1cccc(O)c1)CP(=O)(O)O (stereo not given) | 6.29 |
| O=C(O)CCCC(CP(=O)(O)O)C(=O)O (stereo not given) | 6.73 |
| N#CCCC(CP(=O)(O)O)C(=O)O (stereo not given) | 6.47 |
| CC(CP(=O)(O)CC(CCC(=O)O)C(=O)O)C(=O)O (stereo not given) | 8.82 |
| O=C(O)CCC(CP(=O)(O)Cc1cc(F)cc(F)c1)C(=O)O (stereo not given) | 7.31 |
| CCCP(=O)(O)CC(CCC(=O)O)C(=O)O (stereo not given) | 6.44 |
| O=C(O)C(CCC1N=NN=N1)CP(=O)(O)O (stereo not given) | 6.76 |
| O=C(O)CCC(CP(=O)(O)CC(Cc1ccccc1)C(=O)O)C(=O)O (stereo not given) | 8.70 |
| O=C(O)CCC(CP(=O)(O)Cc1c(F)c(F)c(F)c(F)c1F)C(=O)O (stereo not given) | 7.09 |
